From ChEMBL document CHEMBL1139340, “Synthesis, radiosynthesis, and biological evaluation of carbon-11 and fluorine-18 labeled reboxetine analogues: potential positron emission tomography radioligands for in vivo imaging of the norepinephrine transporter” (J Med Chem, 2009)

Tests used:
[1] = Ratio of drug uptake in pons to caudate of anesthetized rhesus monkey at 15 to 20 mCi pretreated with 0.125 mg/kg desipramine by microPET; type: ADME, organism-based, Macaca mulatta; parameters: dose 0.125 mg/kg; conditions: in vivo
Procedure, shortened: (§1)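 Anesthetized adult male rhesus monkeys imaged on a microPET P4 system after injection of 15–20 mCi of the 11C-labeled radioligand. Desipramine was given 40 min before radiotracer injection. Emission data were collected continuously for 125 min and binned. ROIs were drawn manually on anatomical landmarks in the reconstructed images. The ratio of region-of-interest to caudate uptake was taken from time-activity curves at 85 min postinjection.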

[2] = system: Kidney; assay: Biodistribution in Sprague-Dawley rat kidney at 300 uCi, iv after 30 mins; type: ADME, organism-based; conditions: in vivo, 0.5 h
[3] = system: Kidney; assay: Biodistribution in Sprague-Dawley rat kidney at 300 uCi, iv after 60 mins; type: ADME, organism-based; conditions: in vivo, 1 h
[4] = system: Heart; assay: Biodistribution in Sprague-Dawley rat heart at 300 uCi, iv after 15 mins; type: ADME, organism-based; conditions: in vivo, 0.25 h
[5] = system: Liver; assay: Biodistribution in Sprague-Dawley rat liver at 300 uCi, iv after 5 mins; type: ADME, organism-based; conditions: in vivo
[6] = system: Blood; assay: Biodistribution in Sprague-Dawley rat blood at 300 uCi, iv after 15 mins; type: ADME, organism-based; conditions: in vivo, 0.25 h
[7] = system: Spleen; assay: Biodistribution in Sprague-Dawley rat spleen at 300 uCi, iv after 5 mins; type: ADME, organism-based; conditions: in vivo
[8] = Ratio of drug uptake in thalamus to caudate of anesthetized rhesus monkey at 15 to 20 mCi after 85 mins postinjection by microPET; type: ADME, organism-based, Macaca mulatta; conditions: in vivo
Procedure, shortened: (§2)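 Anesthetized adult male rhesus monkeys scanned on a microPET P4 after 15–20 mCi of the 11C radioligand; emission collected continuously for 125 min, binned, time-activity curves from manually drawn anatomical ROIs; regional uptake divided by caudate uptake (caudate as NET-poor reference) at 85 min postinjection, at baseline.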

[9] = system: Spleen; assay: Biodistribution in Sprague-Dawley rat spleen at 300 uCi, iv after 30 mins; type: ADME, organism-based; conditions: in vivo, 0.5 h
[10] = Ratio of drug uptake in pons to caudate of awaken rhesus monkey at 15 to 20 mCi after by PET method; type: ADME, Macaca mulatta; conditions: in vivo
Procedure, shortened: (§3)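 Awake rhesus monkeys imaged on a high-resolution research tomograph (HRRT) for 120 min after radioligand injection; images coregistered with composite MRI to define regions; time-activity curves generated and highest ratio of regional uptake to caudate uptake taken.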

[11] = system: Lung; assay: Biodistribution in Sprague-Dawley rat lung at 300 uCi, iv after 15 mins; type: ADME, organism-based; conditions: in vivo, 0.25 h
[12] = system: Liver; assay: Biodistribution in Sprague-Dawley rat liver at 300 uCi, iv after 60 mins; type: ADME, organism-based; conditions: in vivo, 1 h
[13] = system: Spleen; assay: Biodistribution in Sprague-Dawley rat spleen at 300 uCi, iv after 60 mins; type: ADME, organism-based; conditions: in vivo, 1 h
[14] = system: Brain; assay: Biodistribution in Sprague-Dawley rat brain at 300 uCi, iv after 5 mins; type: ADME, organism-based; conditions: in vivo
[15] = Ratio of drug uptake in cerebellum to caudate of awaken rhesus monkey at 15 to 20 mCi after by PET method; type: ADME, tissue-based, Macaca mulatta; conditions: in vivo
Procedure, shortened: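 Awake rhesus monkeys imaged on a high-resolution research tomograph for 120 min after injection of the ¹¹C tracer. Images coregistered with composite MRI to define regions of interest. Highest cerebellum-to-caudate uptake ratio read from the time-activity curves.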

[16] = system: Muscle tissue; assay: Biodistribution in Sprague-Dawley rat muscle at 300 uCi, iv after 60 mins; type: ADME, organism-based; conditions: in vivo, 1 h
[17] = system: Liver; assay: Biodistribution in Sprague-Dawley rat liver at 300 uCi, iv after 15 mins; type: ADME, organism-based; conditions: in vivo, 0.25 h
[18] = system: Bone; assay: Biodistribution in Sprague-Dawley rat bone at 300 uCi, iv after 30 mins; type: ADME, organism-based, Bone element; conditions: in vivo, 0.5 h
[19] = system: Brain; assay: Biodistribution in Sprague-Dawley rat brain at 300 uCi, iv after 60 mins; type: ADME, organism-based; conditions: in vivo, 1 h
[20] = system: Heart; assay: Biodistribution in Sprague-Dawley rat heart at 300 uCi, iv after 60 mins; type: ADME, organism-based; conditions: in vivo, 1 h
[21] = system: Heart; assay: Biodistribution in Sprague-Dawley rat heart at 300 uCi, iv after 30 mins; type: ADME, organism-based; conditions: in vivo, 0.5 h
[22] = system: Kidney; assay: Biodistribution in Sprague-Dawley rat kidney at 300 uCi, iv after 15 mins; type: ADME, organism-based; conditions: in vivo, 0.25 h
[23] = system: Brain; assay: Biodistribution in Sprague-Dawley rat brain at 300 uCi, iv after 15 mins; type: ADME, organism-based; conditions: in vivo, 0.25 h
[24] = system: Lung; assay: Biodistribution in Sprague-Dawley rat lung at 300 uCi, iv after 60 mins; type: ADME, organism-based; conditions: in vivo, 1 h
[25] = Biodistribution in Sprague-Dawley rat testis at 300 uCi, iv after 30 mins; type: ADME, organism-based; conditions: in vivo, 0.5 h
[26] = system: Kidney; assay: Biodistribution in Sprague-Dawley rat kidney at 300 uCi, iv after 5 mins; type: ADME, organism-based; conditions: in vivo
[27] = Ratio of drug uptake in midbrain to caudate of anesthetized rhesus monkey at 15 to 20 mCi pretreated with 0.125 mg/kg desipramine by microPET; type: ADME, organism-based, Macaca mulatta; parameters: dose 0.125 mg/kg; conditions: in vivo; procedure, shortened: as §1
[28] = system: Liver; assay: Biodistribution in Sprague-Dawley rat liver at 300 uCi, iv after 30 mins; type: ADME, organism-based; conditions: in vivo, 0.5 h
[29] = system: Heart; assay: Biodistribution in Sprague-Dawley rat heart at 300 uCi, iv after 5 mins; type: ADME, organism-based; conditions: in vivo
[30] = system: Muscle tissue; assay: Biodistribution in Sprague-Dawley rat muscle at 300 uCi, iv after 30 mins; type: ADME, organism-based; conditions: in vivo, 0.5 h
[31] = Ratio of drug uptake in midbrain to caudate of awaken rhesus monkey at 15 to 20 mCi after by PET method; type: ADME, Macaca mulatta; conditions: in vivo; procedure, shortened: as §3
[32] = system: Brain; assay: Biodistribution in Sprague-Dawley rat brain at 300 uCi, iv after 30 mins; type: ADME, organism-based; conditions: in vivo, 0.5 h
[33] = system: Blood; assay: Biodistribution in Sprague-Dawley rat blood at 300 uCi, iv after 5 mins; type: ADME, organism-based; conditions: in vivo
[34] = system: Blood; assay: Biodistribution in Sprague-Dawley rat blood at 300 uCi, iv after 60 mins; type: ADME, organism-based; conditions: in vivo, 1 h
[35] = Ratio of drug uptake in pons to caudate of anesthetized rhesus monkey at 15 to 20 mCi after 85 mins postinjection by microPET; type: ADME, organism-based, Macaca mulatta; conditions: in vivo; procedure, shortened: as §2
[36] = system: Pancreas; assay: Biodistribution in Sprague-Dawley rat pancreas at 300 uCi, iv after 15 mins; type: ADME, organism-based; conditions: in vivo, 0.25 h
[37] = Ratio of drug uptake in cerebellum to caudate of anesthetized rhesus monkey at 15 to 20 mCi after 85 mins postinjection by microPET; type: ADME, organism-based, Macaca mulatta; conditions: in vivo
Procedure, shortened: (§4)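 Anesthetized adult male rhesus monkeys given 15–20 mCi of the ¹¹C tracer, alone or after desipramine (0.125 or 0.25 mg/kg) 40 min beforehand. MicroPET emission collected continuously for 125 min and binned. ROIs drawn manually on anatomical landmarks to give time-activity curves. Region-to-caudate uptake ratio taken at 85 min postinjection.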

[38] = system: Bone; assay: Biodistribution in Sprague-Dawley rat bone at 300 uCi, iv after 5 mins; type: ADME, organism-based, Bone element; conditions: in vivo
[39] = Biodistribution in Sprague-Dawley rat testis at 300 uCi, iv after 60 mins; type: ADME, organism-based; conditions: in vivo, 1 h
[40] = system: Pancreas; assay: Biodistribution in Sprague-Dawley rat pancreas at 300 uCi, iv after 60 mins; type: ADME, organism-based; conditions: in vivo, 1 h
[41] = system: Lung; assay: Biodistribution in Sprague-Dawley rat lung at 300 uCi, iv after 5 mins; type: ADME, organism-based; conditions: in vivo
[42] = Biodistribution in Sprague-Dawley rat testis at 300 uCi, iv after 15 mins; type: ADME, organism-based; conditions: in vivo, 0.25 h
[43] = system: Muscle tissue; assay: Biodistribution in Sprague-Dawley rat muscle at 300 uCi, iv after 15 mins; type: ADME, organism-based; conditions: in vivo, 0.25 h
[44] = system: Blood; assay: Biodistribution in Sprague-Dawley rat blood at 300 uCi, iv after 30 mins; type: ADME, organism-based; conditions: in vivo, 0.5 h
[45] = Ratio of drug uptake in midbrain to caudate of anesthetized rhesus monkey at 15 to 20 mCi after 85 mins postinjection by microPET; type: ADME, organism-based, Macaca mulatta; conditions: in vivo; procedure, shortened: as §4
[46] = system: Bone; assay: Biodistribution in Sprague-Dawley rat bone at 300 uCi, iv after 15 mins; type: ADME, organism-based, Bone element; conditions: in vivo, 0.25 h
[47] = system: Bone; assay: Biodistribution in Sprague-Dawley rat bone at 300 uCi, iv after 60 mins; type: ADME, organism-based, Bone element; conditions: in vivo, 1 h
[48] = system: Pancreas; assay: Biodistribution in Sprague-Dawley rat pancreas at 300 uCi, iv after 5 mins; type: ADME, organism-based; conditions: in vivo
[49] = system: Spleen; assay: Biodistribution in Sprague-Dawley rat spleen at 300 uCi, iv after 15 mins; type: ADME, organism-based; conditions: in vivo, 0.25 h
[50] = Biodistribution in Sprague-Dawley rat testis at 300 uCi, iv after 5 mins; type: ADME, organism-based; conditions: in vivo
[51] = system: Lung; assay: Biodistribution in Sprague-Dawley rat lung at 300 uCi, iv after 30 mins; type: ADME, organism-based; conditions: in vivo, 0.5 h
[52] = Ratio of drug uptake in thalamus to caudate of anesthetized rhesus monkey at 15 to 20 mCi pretreated with 0.125 mg/kg desipramine by microPET; type: ADME, organism-based, Macaca mulatta; parameters: dose 0.125 mg/kg; conditions: in vivo; procedure, shortened: as §1
[53] = Ratio of drug uptake in thalamus to caudate of awaken rhesus monkey at 15 to 20 mCi after by PET method; type: ADME, Macaca mulatta; conditions: in vivo; procedure, shortened: as §3
[54] = system: Muscle tissue; assay: Biodistribution in Sprague-Dawley rat muscle at 300 uCi, iv after 5 mins; type: ADME, organism-based; conditions: in vivo
[55] = Ratio of drug uptake in cerebellum to caudate of anesthetized rhesus monkey at 15 to 20 mCi pretreated with 0.125 mg/kg desipramine by microPET; type: ADME, organism-based, Macaca mulatta; parameters: dose 0.125 mg/kg; conditions: in vivo; procedure, shortened: as §1
[56] = system: Pancreas; assay: Biodistribution in Sprague-Dawley rat pancreas at 300 uCi, iv after 30 mins; type: ADME, organism-based; conditions: in vivo, 0.5 h

[11CH3]c1ccccc1O[C@@H](c1ccccc1)[C@@H]1CNCCO1 gave a Ratio [1] of 1.13, a Drug uptake [2] of 0.56 % ID/g and a Drug uptake [3] of 0.31 % ID/g. The Drug uptake [4] was 1.49 % ID/g, the Drug uptake [5] was 0.28 % ID/g and the Drug uptake [6] was 0.05 % ID/g. It also gave a Drug uptake [7] of 3.5 % ID/g, a Ratio [8] of 1.3 and a Drug uptake [9] of 1.13 % ID/g. It also gave a Ratio [10] of 1.13, a Drug uptake [11] of 6.92 % ID/g and a Drug uptake [12] of 0.29 % ID/g. The Drug uptake [13] was 0.49 % ID/g, the Drug uptake [14] was 0.9 % ID/g and the Ratio [15] was 0.93. It also gave a Drug uptake [16] of 0.22 % ID/g, a Drug uptake [17] of 0.77 % ID/g and a Drug uptake [18] of 0.2 % ID/g. The Drug uptake [19] was 0.25 % ID/g, the Drug uptake [20] was 0.62 % ID/g and the Drug uptake [21] was 1.07 % ID/g. The Drug uptake [22] was 0.85 % ID/g, the Drug uptake [23] was 0.72 % ID/g and the Drug uptake [24] was 1.98 % ID/g. The Drug uptake [25] was 0.19 % ID/g, the Drug uptake [26] was 2.66 % ID/g and the Ratio [27] was 1.2. For the same compound, the Drug uptake [28] was 0.46 % ID/g, the Drug uptake [29] was 3.43 % ID/g and the Drug uptake [30] was 0.22 % ID/g. It also gave a Ratio [31] of 1.2, a Drug uptake [32] of 0.55 % ID/g and a Drug uptake [33] of 0.13 % ID/g. For the same compound, the Drug uptake [34] was 0.04 % ID/g, the Ratio [35] was 1.44 and the Drug uptake [36] was 0.83. For the same compound, the Ratio [37] was 1.25, the Drug uptake [38] was 0.48 % ID/g and the Drug uptake [39] was 0.15 % ID/g. It also gave a Drug uptake [40] of 0.63 % ID/g, a Drug uptake [41] of 15.3 % ID/g and a Drug uptake [42] of 0.18 % ID/g. The Drug uptake [43] was 0.22 % ID/g, the Drug uptake [44] was 0.05 % ID/g and the Ratio [45] was 1.43. It also gave a Drug uptake [46] of 0.37 % ID/g, a Drug uptake [47] of 0.17 % ID/g and a Drug uptake [48] of 1.59 % ID/g. For the same compound, the Drug uptake [49] was 1.79 % ID/g, the Drug uptake [50] was 0.18 % ID/g and the Drug uptake [51] was 3.63 % ID/g. It also gave a Ratio [52] of 1.1, a Ratio [53] of 1.25 and a Drug uptake [54] of 0.25 % ID/g. It also gave a Ratio [55] of 1.04 and a Drug uptake [56] of 0.77 % ID/g.
